According to the RNAGym collection of RNA variant scans (doi:10.1126/science.aae0568):
This sample holds only a part of the variants without activity.

B1: tRNA (parent)
chain: GUUCCGUUGGCGUAAUGGUAACGCGUCUCCCUCCUAAGGAGAAGACUGCGGGUUCGAGUCCCGUACGGAACG

Variants of: B1
Assay: yeast fitness relative to wild type (ratio to wild type); higher = fitter; tRNA-Arg(CCU), competitive growth, 37 C, YPD
Procedure, shortened: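 For this measurement, the tRNA-Arg(CCU) gene was varied by chemical synthesis at a 3% per-site mutation rate across 69 sites, and each variant was placed at the native genomic locus in Saccharomyces cerevisiae. The pooled strains went through a 24-hour competition in YPD at 37°C in six parallel replicates, with amplicons from start and end populations read by 100-nucleotide paired-end sequencing. Darwinian fitness relative to wild type followed from the change in each genotype's frequency. Genotypes needed ≥ 100 starting reads, and estimates < 0.5 were set to 0.5.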

| Variant | yeast fitness |
| --- | --- |
| GUUCCGUUGGCGUAAUGAUAACGCGUCUCCCUCUUAAGGAGAAGACUACGGGUUCGAGUCCCGUCCGGAACG [G18A C34U G48A A65C] | ≤ 0.5 |
| GUUCCGUUGGCGUAAUGGUAAAGCGUCUCCCUCCUAAGGAGAAGACUGCGGGUUCGAGUCGCGUACGGAACG [C22A C61G] | 0.594 |
| GUUCUGUUGGCGUAAUGGUAACGUGUCUCCCUCCUAAGGAGAAGACUGCGGGUUUGAGUCCCGUACGGAACG [C5U C24U C55U] | 0.711 |
| GUUCCGUUGGCGUAAUGGUAACGUCUCUCCCUCCUAAGGAGAAGAAUGCGGGUUCGAGUCCCGUACGGAACG [C24U G25C C46A] | 1.02 |
| GUUACGUUGGCGUAAUGGUAACGCGUCUCCGUCCUAAGAAGAAGACUGCGCGUUCGAGUCCCGUACGGAACG [C4A C31G G39A G51C] | ≤ 0.5 |
| GUUCUGUUGGCGUAAUGGUAACGCGUCUCCCUCCUAAGGAGAAGACUGCGGGUUGGAGUCCCGUACGGUACG [C5U C55G A69U] | ≤ 0.5 |
| GUUCCGUUGGCGUAAAGGUGACGCGUCUGUCUCCUAAGGUGAAGACUGCGGGUUCGAGUCCCGUACGGAGCG [U16A A20G C29G C30U A40U A70G] | ≤ 0.5 |
| GUUCCGCUGGCGUAAUGGUAACGCGUCUCCCUCCUAACGAGAAGACUGAGGGUUCGAGUCCCGUACGGAACG [U7C G38C C49A] | 0.618 |
| GUUCGGUUGGCGUAAUGGUCACGCGUGUCCCUCCUAAGGAGAAGACUGUGGGAUCGAGUCCCGUACGGAACG [C5G A20C C27G C49U U53A] | 0.568 |
| GUUCCAUUGGCGUAAUGGUAACGCGUGUCCCUCCUAAGGAGAAGGCUGCGGGUUCGAGUCCCGUACGGAACG [G6A C27G A45G] | 0.521 |
| GUCCCGUUGGCGUAAUGGUAACGCGUCUCCCUCCUAAGGAGAAGACUGGGGGUUCGAGUCCCGUUCGGAACG [U3C C49G A65U] | 0.658 |
| GUUCCGUUGGCGUAAUGGUAACGCAUCUCGCUCCUAAGGAGAAGACUGCGGGUUCGAGCCCCGUAAGGAACG [G25A C30G U59C C66A] | ≤ 0.5 |
| GUUCCGUUGGCGUAAUGGUAUCGCGUCUCCCUCCUAAGGAGAAGACUGUGGGUACGAGUCCCGCACGGAACG [A21U C49U U54A U64C] | ≤ 0.5 |
| GUUCCGUUGGCGUAAUGGUAACGCGUUUCUCUCCUAAGGAGAAGAGUGCGGGUUCGAGUCCCGUACGGAACG [C27U C30U C46G] | 0.558 |
| GAUCCGUUGGCGUAAUGGACACGCGACUCCCUCCUAAGGAGAGGACUGCGGGUUCGAGUCCCGUACGGAACG [U2A U19A A20C U26A A43G] | ≤ 0.5 |
| GUUCCGUUGGCGUAAUGGUAACGCGUCUCCCUCCUAAGGAGAAGACUGCGGGUUGGAGCUCCGUACUGAACG [C55G U59C C60U G67U] | 0.548 |
| GUUCCGUUGGCGUAAUGGUACCGCGUCUUCCUCCUAAGGAGAAGUCUGCGGGUUCGAGUCCCGUACGGAACG [A21C C29U A45U] | 0.521 |
| GUUCCGUUAGCGAAAUGGUAACGCGUCUCCCUCCUAAGGAGAAGACUGCGGGUUCGAGUCCCGUGUGGAACG [G9A U13A A65G C66U] | ≤ 0.5 |
| GUUCCGUUGGCGUAAUGGUAAUGCGUCUCCCUCCUAAGGAGAAGACUGCGGCUCCGAGUCCCGUACGGAACG [C22U G52C U54C] | ≤ 0.5 |

| Variant | yeast fitness |
| --- | --- |
| GUUCCGUUGGCGUAAUAGUAACGCGUCUCCCUCCUAAGGAGAAGUCUGCGGAUUCGAGUCCCGUACGGAACG [G17A A45U G52A] | ≤ 0.5 |
| GAUCCGUUGGCGUAAUGGUUACGCGUCUCCCUCAUAAGGAGAAGACUGCGGGUUCGAGUCUCGUACGGAACG [U2A A20U C34A C61U] | ≤ 0.5 |
| GUGCCGUUGGCGUAAUGGUAACGCGUCUCCCUCCUAAGGAGAAGAUUGCGGGUUCGAGACCCGUACGGAACG [U3G C46U U59A] | 0.562 |
| GUUCUGUUGGGGUAAUGGUAAGGCGUCUCCCUCCUAAGGAGAAGAGUGCGGGUUCGAGUCCCGUACGGAACG [C5U C11G C22G C46G] | ≤ 0.5 |
| GUUCCGUUGGCGUAAGGGUAACGCGUCUCCCUCCUAAGGAGAAGAAUGCGGGUUCCAGUCCCGUACGGAGCG [U16G C46A G56C A70G] | ≤ 0.5 |
| GUUCCGUUGGCGUAAUGGUAACGCGUCUCCCUCCUGAGGGGAAGACUGCGGGUUCGAGUCCCGUACGGAACG [A36G A40G] | 1.01 |
| GUUCCGUUGGCGUAAUGGAAACGCGUCUCCCUCCUAAGGGGAAGACUGCGGGUUCGAGUUCCGCACGGAACG [U19A A40G C60U U64C] | 0.705 |
| GUUCCGUUGGCAGAAUGGUAACGCGUCUCCCUCCUAAGGAGAAGACUGCGGGUUCGAGUCCCGUACGGAACG [G12A U13G] | 0.869 |
| GUUCCCUCGGCGUAAUGGUAACGCGUUUCCCUCCUAAGGAGAAGACUACGGGUUCGGGUCCCGUACGGAACG [G6C U8C C27U G48A A57G] | ≤ 0.5 |
| GUACCGUUGGCGUAAUGGUAACGCGUCUCCCUCCUAAGGCGAAGACUGCGGGUUAGAGUCCCGUAAGGAACG [U3A A40C C55A C66A] | ≤ 0.5 |
| GUUCCGUUGGCGUACUGGUAGCGCGUCUCCCUCCUAAGGAGAAGACUGCGGGUUCGAGUCCCGUACGGAACG [A15C A21G] | 0.58 |
| GUUCCGUUGGCGUAAUGGUAACGCGUCUCCGUCCUAAGGAGAAGACUGCGGGUUCGAGUCCCGUAGGGAACG [C31G C66G] | 0.587 |
| GUUCCGUUGGCGUAAUGGUAACGCGUCUCGCUCUUUAGGAGAAGACUGCGGGUUCGAGUCCCGUUCGGAACG [C30G C34U A36U A65U] | 0.612 |
| GUUCCGUUGGCGUAAUGGUAGCGCGUCUCCCGCCUAAGGAGAAGACUGCGGGUUCGAGUCCCGUACGGAACG [A21G U32G] | 0.576 |
| GUUCCGUUGGCGCAAUGGUUACGCGUCUCCCUCCUAAGCAGACGACUGAGGGAUCGAGUCCCGUACGGAACG [U13C A20U G39C A43C C49A U53A] | ≤ 0.5 |
| GUUGCGUUGGCGUAAUGGUAACGCGUCUGCCUCCUAAGGAGAAGACUGCGGGUUCGCGUCCCGUACGGAACG [C4G C29G A57C] | 0.612 |
| GUUCCGUUGCCGUAAUGGUAACGCGUCUCCCUCCUAAGGAGAAGACUGCGGGUUGGAGUCCCGUACGGACCG [G10C C55G A70C] | ≤ 0.5 |
| GUUCCGUUGGCGUAGUGGUAACGCGUCGCCCUCCUAAGGAGAAGACUGCGGGAUCAAGUCCCGUACGGAACG [A15G U28G U53A G56A] | ≤ 0.5 |
| GUUCCGUUGGCGUAAUGGUAACGCGUUUCCCUUCCAAGGAGAAGACUGCGGGUUCGAGUCCCGUACGGAACG [C27U C33U U35C] | ≤ 0.5 |
